Series [1] concerns Mus musculus. The experiment in a line: Area under curve(AUC) was measured in mice after oral administration (50 mg/kg). It is filed as ADME, organism-based. Particulars: in vivo. The method in brief:
(§1)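 Male Swiss-Webster mice (20 ± 2 g) were given a single 50 mg/kg oral dose by gavage. Blood concentrations and urine levels were measured by microbiological assay, and urinary recovery was taken over 0–6 h.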

Series [2] is described as follows: (§2) Cmax was measured in mice after an oral dose of 50 mg/kg. It is filed as ADME, organism-based. Details: dose 50 mg/kg, route oral. Particulars: mouse, in vivo. Summed up: as §1
Series [3] is filed under the species Mus musculus. The series is described as follows: Percentage of dose recovered after 0-6 hr in the urine of mice was measured. Particulars: in vivo. It is filed as ADME, organism-based. The method in brief: as §1
The nature of series [4]: Half life was measured. Format: ADME. Summed up:
as §1

Series [5] deals with Escherichia coli. The experiment in a line: Minimum inhibitory concentration (MIC) against Escherichia coli by 2-fold microdilution technique. It is filed as functional. The method in brief:
(§3)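 For each organism, an overnight culture was grown in Mueller-Hinton broth at 37 °C. Twofold microtiter dilutions in Nutrient Broth covered 0.005–125 µg/mL. Each well received about 10^4 organisms, and plates were incubated 18 h at 37 °C. MIC was the lowest concentration giving no visible growth.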
On the technique in general: Dilution methods test growth across graded concentrations, often in twofold steps.

Series [6] has as its system Escherichia coli. The experiment in a line: Minimum inhibitory concentration (MIC) […] against Escherichia coli. It is filed as functional. The method in brief:
as §3

A further series has as its system Haemophilus influenzae. The experiment in a line: Minimum inhibitory concentration (MIC) against Haemophilus influenzae by 2-fold microdilution technique. Format: functional. The method in brief:
as §3

A further series concerns Klebsiella pneumoniae. The series is described as follows: Minimum inhibitory concentration (MIC) against Klebsiella pneumoniae by 2-fold microdilution technique. Format: functional. The method in brief:
as §3

Series [7] deals with Escherichia coli. The series is described as follows: Protective dose (PD50) against Escherichia coli infected mice. Format: functional. Particulars: read-out: PD50. Summed up: (§4)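 Male Swiss-Webster mice (20 ± 2 g) were challenged intraperitoneally with enough bacteria to kill untreated controls within 72 h. Drug was given orally by gavage twice: at 0 and 2 h after E. coli challenge, or at 1 and 3.5 h after S. pneumoniae challenge. PD50 is the dose in mg/kg per dose that protects 50% of animals.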

Series [8] deals with Streptococcus pneumoniae. The experiment in a line: Protective dose (PD50) against Streptococcus pneumoniae infected mice. Format: functional. Summed up:
as §4

The test system of the next series is Proteus mirabilis. The series is described as follows: Minimum inhibitory concentration (MIC) against Proteus mirabilis by 2-fold microdilution technique. Format: functional. Summed up:
as §3

The subject of series [9] is Streptococcus pneumoniae. The series is described as follows: Minimum inhibitory concentration (MIC) against Streptococcus pneumoniae by 2-fold microdilution technique. Format: functional. Summed up:
as §3

The test system of series [10] is Streptococcus pneumoniae. The series is described as follows: Minimum inhibitory concentration (MIC) […] against Streptococcus pneumoniae. It is filed as functional. The method in brief: as §3
The test system of the next series is Enterococcus faecalis. The series is described as follows: Minimum inhibitory concentration (MIC) against Streptococcus faecalis by 2-fold microdilution technique. It is filed as functional. The method in brief: as §3
The subject of a further series is Streptococcus pyogenes. The series is described as follows: Minimum inhibitory concentration (MIC) against Streptococcus pyogenes by 2-fold microdilution technique. It is filed as functional. Summed up:
as §3

In the next series the test system is Staphylococcus aureus. The experiment in a line: Minimum inhibitory concentration (MIC) against Staphylococcus aureus by 2-fold microdilution technique. It is filed as functional. Summed up: as §3
For series [11], the system named is Mus musculus. The series is described as follows: Area under curve(AUC) was measured in mice after oral administration. It is filed as ADME, organism-based. Details: concentration or dose not given beside the values; unit not given here. Particulars: in vivo. The method in brief:
as §1

The test system of series [12] is Mus musculus. The description is as §2. Particulars: in vivo. Format: ADME, organism-based. The arrangement: dose 50 mg/kg, route oral. Summed up: as §1
Setting [13] is: Escherichia coli, read-out: MIC.
Setting [14] is: Streptococcus pneumoniae, read-out: MIC.

The results in this text go back to ChEMBL document CHEMBL1124257, “An examination of O-2-isocephems as orally absorbable antibiotics” (J Med Chem, 1988).

By Cmax is commonly meant the highest concentration seen after dosing. Usually half-life stands for how long it takes for the measured level to halve.

Structures are written as SMILES. Values after ≈ are worked out from the molar mass of the structure shown.

For `C=CC1=C(C(=O)O)N2C(=O)[C@@H](NC(=O)[C@H](N)c3ccc(O)cc3)[C@H]2CO1`, in the series with Mus musculus [1], the AUC stood at 30 µg/mL. This compound gave a Cmax in [2] of 26000 ng/mL. Also, the “Urinary recovery (% of dose, 0-6 h)” value in the series listed under Mus musculus [3] is given as 73%. This compound also showed a half-life in [4] of 39 min. For the same compound, the MIC with Escherichia coli [5] (setting [13]) is 2 µg/mL (≈ 5.57 µM); with Escherichia coli [6] (setting [13]), 2 µg/mL (≈ 5.57 µM); in the series with Haemophilus influenzae (Haemophilus influenzae, read-out: MIC), 1 µg/mL (≈ 2.78 µM); in the series on Klebsiella pneumoniae (Klebsiella pneumoniae, read-out: MIC) it was 8 µg/mL (≈ 22.3 µM); with Proteus mirabilis (Proteus mirabilis, read-out: MIC), 0.5 µg/mL (≈ 1.39 µM); in the series on Streptococcus pneumoniae [9] (setting [14]), 0.03 µg/mL (≈ 0.0835 µM). The MIC was 0.03 µg/mL (≈ 0.0835 µM) in the series on Streptococcus pneumoniae [10] (setting [14]); 0.5 µg/mL (≈ 1.39 µM) in the series with Enterococcus faecalis (Enterococcus faecalis, read-out: MIC); 0.016 µg/mL (≈ 0.0445 µM) in the series with Streptococcus pyogenes (Streptococcus pyogenes, read-out: MIC); 0.13 µg/mL (≈ 0.362 µM) in the series with Staphylococcus aureus (Staphylococcus aureus, read-out: MIC). Moreover, the ED50 in the series on Escherichia coli [7] is 2.1 mg/kg; in the series with Streptococcus pneumoniae [8] (Streptococcus pneumoniae, read-out: PD50), 0.8 mg/kg.

For the compound `C/C=C/C1=C(C(=O)O)N2C(=O)[C@@H](NC(=O)[C@H](N)c3ccc(O)cc3)[C@H]2SC1.O` (relative stereo; 57) [CEFPROZIL, (E)-], the AUC with Mus musculus [11] stood at 45. For the same compound, the peak concentration (Cmax) with Mus musculus [12] worked out at 35000 ng/mL. In the series listed under Mus musculus [3], the “Urinary recovery (% of dose, 0-6 h)” value came out at 65%. This compound also showed a T1/2 in series [4] of 47 min. The MIC against Escherichia coli [5] stood at 8 µg/mL; against Escherichia coli [6] it was 8 µg/mL; in the series on Haemophilus influenzae, 4 µg/mL; in the series with Klebsiella pneumoniae it was 8 µg/mL; with Proteus mirabilis it was 1 µg/mL; with Streptococcus pneumoniae [9] it was 0.06 µg/mL. Moreover, the MIC was 0.06 µg/mL in the series on Streptococcus pneumoniae [10], 4 µg/mL in the series with Enterococcus faecalis, 0.03 µg/mL against Streptococcus pyogenes and 0.25 µg/mL against Staphylococcus aureus. For the same compound, the PD50 with Streptococcus pneumoniae [8] was determined as 0.5 mg/kg.
